Active and inactive are the calls of the source. The rule behind the calls is not given here.
How the values were obtained:
A549 = test: Cytotoxicity against human A549 cells after 72 hrs by SRB assay; assay type: functional, cell-based; conditions: A549, 72 h
MDA-MB-231 = test: Cytotoxicity against human MDA-MB-231 cells after 72 hrs by SRB assay; assay type: functional, cell-based; conditions: MDA-MB-231, 72 h
[1] = Cytotoxicity against human MCF10A cells after 72 hrs by SRB assay; assay type: cell-based; conditions: MCF-10A
MIA PaCa-2 = test: Cytotoxicity against human MIAPaCa2 cells after 72 hrs by SRB assay; assay type: functional, cell-based; conditions: MIA PaCa-2, 72 h
HeLa = test: Cytotoxicity against human HeLa cells after 72 hrs by SRB assay; assay type: functional, cell-based
MEF = test: Cytotoxicity against MEF after 72 hrs by SRB assay; assay type: cell-based; conditions: Mus musculus
[2] = Cytotoxicity against human H441 cells after 72 hrs by SRB assay; assay type: functional, cell-based; conditions: NCI-H441, 72 h
[3] = Half life in C3H-HEJ mouse serum at 60 mg/kg, ip up to 16 hrs by HPLC analysis; assay type: ADME, organism-based; parameters: dose 60 mg/kg, route intraperitoneal
NCI-H460 = test: Cytotoxicity against human H460 cells after 72 hrs by SRB assay; assay type: functional, cell-based; conditions: NCI-H460, 72 h
[4] = Cytotoxicity against human U87MG cells after 72 hrs by SRB assay; assay type: functional, cell-based, U-87MG ATCC; conditions: U-87 MG
NCI-H226 = test: Cytotoxicity against human NCI-H226 cells after 72 hrs by SRB assay; assay type: functional, cell-based; conditions: NCI-H226, 72 h
[5] = biological target: Sphingosine kinase 1 (Homo sapiens) (UniProt Q9NYA1); test: Inhibition of Sphingosine kinase 1 in human HeLa cells at 1.25 uM pre-incubated for 24 hrs; assay type: cell-based
Method in brief: (§1)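 HeLa cells preincubated 24 h with compound or DMSO; cytosol (100,000g supernatant) at 10 µg protein incubated with 50 µM D-erythro-sphingosine, 200 µM ATP plus [γ-32P]ATP in pH 7.4 Tris buffer, 30 min, 37 °C; S1P resolved by TLC and quantified by scintillation counting; triplicate.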

[6] = Chemical stability of the compound assessed as compound remaining after 72 hrs by HPLC analysis; assay type: physicochemical
Method in brief: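 Compound in DMSO, 1 mg/mL, added to 5 mL serum-free DMEM (no cells) and shaken at 37 °C; samples taken at 0, 2, 16 and 72 h, filtered and analyzed by C18 HPLC; percentages of parent and conjugate peak areas calculated per time point.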

[7] = biological target: Sphingosine kinase 1 (Homo sapiens) (UniProt Q9NYA1); test: Inhibition of Sphingosine kinase 1 in human HeLa cells at >=5 uM pre-incubated for 24 hrs; assay type: cell-based; method in brief: as §1
Serum [8] = test: Metabolic stability of the compound in fetal bovine serum assessed as conversion of SKI-1 after 16 hrs by HPLC analysis; assay type: ADME, cell-free, Bos taurus; conditions: cattle
Method in brief: (§2)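 Compound in DMSO, 1 mg/mL, added to 5 mL DMEM with 10% FBS (no cells) and shaken at 37 °C; samples at 0, 2, 16 and 72 h filtered and run on C18 HPLC; conjugate remaining and released parent SKI expressed as percentages of peak areas per time point.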

Serum [9] = test: Metabolic stability of the compound in fetal bovine serum assessed as conversion of SKI-2 after 2 hrs by HPLC analysis; assay type: ADME, cell-free, Bos taurus; conditions: cattle; method in brief: as §2
Serum [10] = test: Metabolic stability of the compound in fetal bovine serum assessed as conversion of SKI-2 after 72 hrs by HPLC analysis; assay type: ADME, cell-free, Bos taurus; conditions: cattle; method in brief: as §2
[11] = Metabolic stability of the compound in fetal bovine serum assessed as compound remaining after 72 hrs by HPLC analysis; assay type: ADME, cell-free, Bos taurus; conditions: cattle, read-out: Stability; method in brief: as §2
Serum [12] = test: Metabolic stability of the compound in fetal bovine serum assessed as conversion of SKI-2 after 16 hrs by HPLC analysis; assay type: ADME, cell-free, Bos taurus; conditions: cattle; method in brief: as §2

Chain of Sphingosine kinase 1 (Homo sapiens) (Q9NYA1 whole entry): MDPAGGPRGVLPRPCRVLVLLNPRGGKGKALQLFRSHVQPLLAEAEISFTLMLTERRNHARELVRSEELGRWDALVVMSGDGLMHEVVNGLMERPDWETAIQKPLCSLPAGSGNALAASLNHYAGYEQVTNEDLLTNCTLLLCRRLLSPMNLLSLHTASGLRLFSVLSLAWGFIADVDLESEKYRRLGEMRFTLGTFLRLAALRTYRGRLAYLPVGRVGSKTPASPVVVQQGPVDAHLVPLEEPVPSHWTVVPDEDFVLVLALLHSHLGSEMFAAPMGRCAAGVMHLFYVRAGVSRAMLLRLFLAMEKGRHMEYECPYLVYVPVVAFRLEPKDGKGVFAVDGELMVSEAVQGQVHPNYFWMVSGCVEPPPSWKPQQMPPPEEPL

SMILES | IC50 (A549) [µM] | IC50 (MDA-MB-231) [µM] | IC50 [1] [µM] | IC50 (MIA PaCa-2) [µM] | IC50 (HeLa) [µM] | IC50 (MEF) [µM] | IC50 [2] [µM] | half-life [3] [h] | IC50 (NCI-H460) [µM] | IC50 [4] [µM] | IC50 (NCI-H226) [µM] | Activity [5] | Stability [6] | Activity [7] | Stability (Serum [8]) [%] | Stability (Serum [9]) [%] | Stability (Serum [10]) [%] | remaining at 72 h [11] [%] | Stability (Serum [12]) [%]
O=C(N/N=C/c1c(O)ccc2ccccc12)c1cc(-c2ccc3ccccc3c2)n[nH]1 | 3.8 | 4.4 | 4.1 | 4.8 | 1 | 5 | 2 | 7 | 3.2 | 1 | 5.7 |  |  |  |  |  |  |  | 
CC(=O)Oc1ccccc1C(=O)Oc1ccc2ccccc2c1/C=N/NC(=O)c1cc(-c2ccc3ccccc3c2)n[nH]1 | 0.9 | 1.3 | 2.6 | 1.6 | 1 | 5.5 | 0.6 | 10 | 1.2 | 1.5 | 1.7 | Active | Stable | Active | 80 |  |  |  | 
Oc1ccc(Nc2nc(-c3ccc(Cl)cc3)cs2)cc1 | 7.8 | 8.2 | 14.5 | 7.7 | 9.1 | 8.9 | 8 |  | 9.2 | 10.7 | 8.6 |  |  |  |  |  |  |  | 
CC(=O)Oc1ccccc1C(=O)Oc1ccc(Nc2nc(-c3ccc(Cl)cc3)cs2)cc1 | 5.9 | 8.4 | 11.3 | 8.7 | 11.2 | 9.4 | 5.7 |  | 9.1 | 8.1 | 6.7 | Active | Stable | Active |  | 15 | 75 | 25 | 50

Reference: ChEMBL document CHEMBL1240447, “Synthesis and bioactivity of sphingosine kinase inhibitors and their novel aspirinyl conjugated analogs” (Eur J Med Chem, 2010)
